A short description of series [1]: Selectivity ratio of CC50 for human PBMC to EC50 for R5-tropic Human immunodeficiency virus 1 Ba-L subtype B. The method, boiled down: (§1)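 Selectivity index is calculated as CC50 (XTT viability in PBMCs, 7 days) divided by EC50 (p24 ELISA, HIV-1 Ba-L-infected PBMCs, 7 days).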
In series [2] the test system is Human immunodeficiency virus 1. Put plainly: Antiviral activity against R5-tropic Human immunodeficiency virus 1 Ba-L subtype B infected in human PBMC assessed as inhibition of viral replication after 7 days by ELISA. The format is functional, organism-based. As to conditions: 168 h. In a few lines: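 Phytohemagglutinin-stimulated PBMCs (2–3 days), then kept in medium with recombinant human IL-2, infected with HIV-1 Ba-L (R5-tropic, subtype B) and treated with a range of concentrations (µM). After 7 days, p24 antigen in culture supernatants was measured by capture ELISA. EC50 is the concentration reducing replication 50% versus infected controls. Mean ± SD of three independent experiments. AZT positive control.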

A short description of series [3]: Cytotoxicity against human PBMC after 7 days by XTT assay. Conditions: PBMC (peripheral blood mononuclear cells). It is filed as cell-based. In a few lines: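 Confluent PBMCs were exposed to a range of compound concentrations for 7 days, and viability was then read by XTT. CC50 is the concentration giving 50% cytotoxicity relative to untreated controls. Mean ± SD of three independent experiments.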

The test system of series [4] is Human immunodeficiency virus 1. Put plainly: Antiviral activity against Human immunodeficiency virus 1 Ba-L infected in macrophages assessed as inhibition of viral replication. The format is functional, organism-based.
For series [5], the target named is Human immunodeficiency virus type 1 reverse transcriptase (Human immunodeficiency virus 1, UniProt Q72547). Put plainly: Inhibition of Human immunodeficiency virus 1 reverse transcriptase.
Series [6] in a line: Selectivity ratio of CC50 for human PBMC to EC50 for Human immunodeficiency virus 1 Ba-L. In a few lines:
as §1

Series [7] relates to Human immunodeficiency virus 1. Put plainly: Antiviral activity against Human immunodeficiency virus 1 infected in human PBMC assessed as inhibition of viral replication. It is filed as functional, organism-based. The method, boiled down:
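Human PBMCs stimulated with phytohemagglutinin for 2–3 days, then kept in medium with recombinant human IL-2. Cells infected with HIV-1 Ba-L (R5-tropic, subtype B) and exposed to a range of compound concentrations for seven days. Supernatant p24 antigen measured by capture ELISA. EC50 is the concentration giving 50% less replication than infected controls. Mean ± SD of three independent experiments.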

Regarding `CCOC(=O)c1cn(CP(=O)(OC(C)C)OC(C)C)c2ccc(Br)cc2c1=O`, the “Ratio CC50/EC50” value in series [1] came to 14.3. Further, the EC50 in series [2] came to 56 µM. This molecule also displayed a CC50 at 168 h in series [3] of 802 µM.

Take `CCOC(=O)c1cn(CP(=O)(OC(C)C)OC(C)C)c2cc(C)ccc2c1=O`: in series [1], the “Ratio CC50/EC50” value worked out at 123.9. Also, the EC50 in series [2] was 9 µM. In series [3], this molecule had a CC50 at 168 h of 1120 µM.

Consider `CCOC(=O)c1cn(CP(=O)(OC(C)C)OC(C)C)c2ccccc2c1=O`, for which the “Ratio CC50/EC50” value in series [1] came to 316.4. Moreover, the EC50 in series [2] turned out to be 7.3 µM. Further, it took 2310 µM to reach half-maximal cytotoxicity in series [3] (CC50 at 168 h).

`CCOC(=O)c1cn(CP(=O)(OC(C)C)OC(C)C)c2ccc(Cl)cc2c1=O`: in series [1], the “Ratio CC50/EC50” value amounted to 152.4. In addition, in series [2], the EC50 worked out at 8.1 µM. The same molecule gave a half-maximal cytotoxic concentration (CC50) at 168 h in series [3] of 1240 µM.

For the molecule `CCOC(=O)c1cn(CP(=O)(OC(C)C)OC(C)C)c2ccc(F)cc2c1=O`, the “Ratio CC50/EC50” value in series [1] is 6240. For the same molecule, the EC50 in series [2] amounted to 0.4 µM. The CC50 at 168 h in series [3] was 2500 µM.

Take `CCOC(=O)c1cn(CP(=O)(OC(C)C)OC(C)C)c2ccc(C)cc2c1=O`: the “Ratio CC50/EC50” value in series [1] is listed as 61.3. Besides, the EC50 in series [2] was determined as 21.3 µM. This molecule registered a CC50 at 168 h in series [3] of 1320 µM.

As for `CCOC(=O)c1cn(CP(=O)(OC(C)C)OC(C)C)c2cc(F)ccc2c1=O`, the “Ratio CC50/EC50” value in series [1] is reported as 14675. In addition, the EC50 in series [2] came out at 0.2 µM. The midpoint of cytotoxicity in series [3], the CC50 at 168 h, lay at 2940 µM.

Turning to `O=C(O)c1cn([C@@H]2O[C@H](CO)[C@@H](O)[C@H]2O)c2ccc(Cl)cc2c1=O`, the values for the concentration for a half-maximal effect (EC50) in series [4] and in series [7] were 4.9 µM and 1.5 µM, respectively. In addition, the affinity in series [5] corresponds to a Ki of 0.5 µM. The “Ratio CC50/EC50” value in series [6] worked out at 1134.

Regarding `CCOC(=O)c1cn(CP(=O)(OC(C)C)OC(C)C)c2cc([N+](=O)[O-])ccc2c1=O`, the “Ratio CC50/EC50” value in series [1] is recorded as 36.9. Besides, the EC50 in series [2] is 22 µM. This molecule also had a CC50 at 168 h in series [3] of 812 µM.

Consider `CCOC(=O)c1cn(CP(=O)(OC(C)C)OC(C)C)c2ccc([N+](=O)[O-])cc2c1=O`, for which the EC50 in series [2] was found to be 38 µM. The same molecule came in with a CC50 at 168 h in series [3] of 931 µM.

In the case of `CCOC(=O)c1cn(CP(=O)(OC(C)C)OC(C)C)c2cc(Cl)ccc2c1=O`, in series [1], the “Ratio CC50/EC50” value was determined as 39.4. Further, the concentration giving a half-maximal response (EC50) in series [2] is 21 µM. The molecule also had a CC50 at 168 h in series [3] of 828 µM.

On to `CCOC(=O)c1cn(CP(=O)(OC(C)C)OC(C)C)c2cc(Br)ccc2c1=O`, for which, in series [1], the “Ratio CC50/EC50” value stood at 11.9. For the same molecule, the 50% effective concentration (EC50) in series [2] amounted to 61.2 µM. The molecule further had a CC50 at 168 h in series [3] of 731 µM.

Take `Cc1cn([C@H]2C[C@H](N=[N+]=[N-])[C@@H](CO)O2)c(=O)[nH]c1=O` [ZIDOVUDINE]: the EC50 in series [2] is 0.16 µM. In series [3], this molecule displayed a CC50 at 168 h of 128 µM.

As a reminder, the EC50 is the concentration giving half of the maximal effect. One may read the CC50 as the concentration at which the toxic effect on the cells reaches its halfway point. A low value points to greater toxicity to the cells. Broadly, the Ki is the equilibrium dissociation constant of an inhibitor or competing ligand from its target. A low value points to higher affinity.

Source of the values: ChEMBL document CHEMBL2057117, “Oxoquinoline acyclonucleoside phosphonate analogues as a new class of specific inhibitors of human immunodeficiency virus type 1” (Bioorg Med Chem Lett, 2012).
